From ChEMBL document CHEMBL3120107, “Cytotoxic cardiac glycosides and coumarins from Antiaris toxicaria” (2014)
≈ marks a conversion by molar mass, not a printed value. Calls of active or inactive are those of the source. The rule behind the calls is not given here.

Tests used:
[1] = system: SK-MEL-2; experiment: Cytotoxicity against human SK-MEL-2 cells assessed as growth inhibition after 72 hrs by SRB assay; assay type: functional; details: for EC50: Homo sapiens, SK-MEL-2, 72 h, read-out: ED50 (the source's name)
Summary of the method: (§1)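 Sulforhodamine B assay run by NCI-validated procedure. Cells grown at 37 °C under humidified 5% CO2 in RPMI-1640 with 25 mM HEPES, […] (w/v) sodium bicarbonate, 10% (v/v) FBS and 100 μg/mL kanamycin. Compounds came from DMSO stocks, with final DMSO ≤ 1% (v/v). Continuous exposure for 72 h. ED50 (μg/mL, 50% cell-number reduction) interpolated from dose-response data. Triplicate tests. Doxorubicin served as positive control.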

[2] = Cytotoxicity against human […] cells assessed as growth inhibition after 72 hrs by SRB assay; assay type: functional; details: Homo sapiens, HCT9, 72 h; read-out: ED50 (the source's name); summary of the method: as §1
[3] = system: CAKI-1; experiment: Cytotoxicity against human CAKI-1 cells assessed as growth inhibition after 72 hrs by SRB assay; assay type: functional; details: for EC50: Homo sapiens, CAKI-1, 72 h, read-out: ED50 (the source's name); summary of the method: as §1
[4] = system: 1A9; experiment: Cytotoxicity against human 1A9 cells assessed as growth inhibition after 72 hrs by SRB assay; assay type: functional; details: for EC50: Homo sapiens, 1A9, 72 h, read-out: ED50 (the source's name); summary of the method: as §1
[5] = system: MCF7; experiment: Cytotoxicity against human MCF7 cells assessed as growth inhibition after 72 hrs by SRB assay; assay type: functional; details: Homo sapiens, MCF7, 72 h; read-out: ED50 (the source's name); summary of the method: as §1
[6] = system: A549; experiment: Cytotoxicity against human A549 cells assessed as growth inhibition after 72 hrs by SRB assay; assay type: functional; details: Homo sapiens, A549, 72 h; read-out: ED50 (the source's name); summary of the method: as §1
[7] = system: KBVIN; experiment: (§2) Cytotoxicity against human KBVIN cells assessed as growth inhibition after 72 hrs by SRB assay; assay type: functional; summary of the method: as §1
[8] = system: PC-3; experiment: Cytotoxicity against human PC3 cells assessed as growth inhibition after 72 hrs by SRB assay; assay type: functional; details: for EC50: Homo sapiens, PC-3, 72 h, read-out: ED50 (the source's name); summary of the method: as §1
[9] = Cytotoxicity against human U87MG cells assessed as growth inhibition after 72 hrs by SRB assay; assay type: functional, U-87MG ATCC; details: Homo sapiens, U-87 MG, 72 h; read-out: ED50 (the source's name); summary of the method: as §1
[10] = as §2; assay type: functional; details: Homo sapiens, KBVIN, 72 h; read-out: ED50 (the source's name); summary of the method: as §1
[11] = system: KB; experiment: Cytotoxicity against human KB cells assessed as growth inhibition after 72 hrs by SRB assay; assay type: functional; details: Homo sapiens, KB, 72 h; read-out: ED50 (the source's name); summary of the method: as §1

Structure (SMILES): COc1c(CC(O)C(C)(C)O)cc2ccc(=O)oc2c1O (centres undefined)
- EC50 [1]: 1.3 µg/mL (≈ 4.42 µM)
- EC50 [2]: 6.7 µg/mL (≈ 22.8 µM)
- EC50 [3]: 1.5 µg/mL (≈ 5.1 µM)
- EC50 [4]: 1.5 µg/mL (≈ 5.1 µM)
- EC50 [5]: > 20 µg/mL
- EC50 [6]: 10.8 µg/mL (≈ 36.7 µM)
- growth inhibition (GI) [7]: inactive

Structure (SMILES): C[C@@H]1O[C@H](O[C@H]2CC[C@]3(CO)[C@H]4CC[C@]5(C)[C@@H](C6=CC(=O)OC6)CC[C@]5(O)[C@@H]4CC[C@]3(O)C2)[C@H](O)[C@H](O)[C@H]1O [CONVALLATOXOL]
- EC50 [1]: 0.014 µg/mL (≈ 0.0253 µM)
- EC50 [2]: 0.02 µg/mL (≈ 0.0362 µM)
- EC50 [3]: 0.0061 µg/mL (≈ 0.011 µM)
- EC50 [4]: 0.0076 µg/mL (≈ 0.0138 µM)
- EC50 [8]: 0.013 µg/mL (≈ 0.0235 µM)
- EC50 [9]: 0.036 µg/mL (≈ 0.0651 µM)
- EC50 [5]: 0.012 µg/mL (≈ 0.0217 µM)
- EC50 [6]: 0.004 µg/mL (≈ 0.00724 µM)
- EC50 [10]: 0.014 µg/mL (≈ 0.0253 µM)
- EC50 [11]: 0.025 µg/mL (≈ 0.0452 µM)

Structure (SMILES): C[C@@H]1O[C@@H](O[C@H]2CC[C@]3(C=O)[C@H]4CC[C@]5(C)[C@@H](C6=CC(=O)OC6)CC[C@]5(O)[C@@H]4CC[C@]3(O)C2)[C@H](O)[C@H](O)[C@H]1O[C@@H]1O[C@H](CO)[C@@H](O)[C@H](O)[C@H]1O [CONVALLOSIDE]
- EC50 [1]: 0.42 µg/mL (≈ 0.589 µM)
- EC50 [2]: 0.2 µg/mL (≈ 0.281 µM)
- EC50 [3]: 0.071 µg/mL (≈ 0.0996 µM)
- EC50 [4]: 0.072 µg/mL (≈ 0.101 µM)
- EC50 [8]: 0.095 µg/mL (≈ 0.133 µM)
- EC50 [9]: 0.4 µg/mL (≈ 0.561 µM)
- EC50 [5]: 0.15 µg/mL (≈ 0.21 µM)
- EC50 [6]: 0.07 µg/mL (≈ 0.0982 µM)
- EC50 [10]: 0.18 µg/mL (≈ 0.253 µM)
- EC50 [11]: 0.2 µg/mL (≈ 0.281 µM)

Structure (SMILES): C[C@H]1O[C@@H](O[C@H]2CC[C@]3(C=O)[C@H]4CC[C@]5(C)[C@@H](C6=CC(=O)OC6)CC[C@]5(O)[C@@H]4CC[C@]3(O)C2)[C@H](O)[C@H](O)[C@H]1O [DESGLUCOCHEIROTOXIN]
- EC50 [1]: 0.015 µg/mL (≈ 0.0272 µM)
- EC50 [2]: 0.044 µg/mL (≈ 0.0799 µM)
- EC50 [3]: 0.014 µg/mL (≈ 0.0254 µM)
- EC50 [4]: 0.012 µg/mL (≈ 0.0218 µM)
- EC50 [8]: 0.018 µg/mL (≈ 0.0327 µM)
- EC50 [9]: 0.054 µg/mL (≈ 0.0981 µM)
- EC50 [5]: 0.015 µg/mL (≈ 0.0272 µM)
- EC50 [6]: 0.0092 µg/mL (≈ 0.0167 µM)
- EC50 [10]: 0.018 µg/mL (≈ 0.0327 µM)
- EC50 [11]: 0.044 µg/mL (≈ 0.0799 µM)

Structure (SMILES): C[C@H]1O[C@H](O[C@H]2CC[C@]3(C=O)[C@H]4CC[C@]5(C)[C@@H](C6=CC(=O)OC6)CC[C@]5(O)[C@@H]4CC[C@]3(O)C2)[C@H](O)[C@H](O[C@@H]2O[C@H](CO)[C@@H](O)[C@H](O)[C@H]2O)[C@@H]1O [GLUCOSTROPHALLOSIDE]
- EC50 [1]: 0.12 µg/mL (≈ 0.168 µM)
- EC50 [2]: 0.13 µg/mL (≈ 0.182 µM)
- EC50 [3]: 0.065 µg/mL (≈ 0.0912 µM)
- EC50 [4]: 0.057 µg/mL (≈ 0.08 µM)
- EC50 [8]: 0.084 µg/mL (≈ 0.118 µM)
- EC50 [9]: 0.15 µg/mL (≈ 0.21 µM)
- EC50 [5]: 0.096 µg/mL (≈ 0.135 µM)
- EC50 [6]: 0.038 µg/mL (≈ 0.0533 µM)
- EC50 [10]: 0.083 µg/mL (≈ 0.116 µM)
- EC50 [11]: 0.12 µg/mL (≈ 0.168 µM)

Structure (SMILES): C[C@@H]1O[C@H](O[C@H]2CC[C@@]3(C=O)[C@H](CC[C@@H]4[C@@H]3CC[C@]3(C)[C@@H](C5=CC(=O)OC5)CC[C@]43O)C2)[C@H](O)[C@H](O)[C@H]1O [MALAYOSIDE]
- EC50 [1]: 0.62 µg/mL (≈ 1.16 µM)
- EC50 [2]: 0.18 µg/mL (≈ 0.337 µM)
- EC50 [3]: 0.073 µg/mL (≈ 0.137 µM)
- EC50 [4]: 0.076 µg/mL (≈ 0.142 µM)
- EC50 [8]: 0.11 µg/mL (≈ 0.206 µM)
- EC50 [9]: 0.37 µg/mL (≈ 0.692 µM)
- EC50 [5]: 0.19 µg/mL (≈ 0.355 µM)
- EC50 [6]: 0.08 µg/mL (≈ 0.15 µM)
- EC50 [10]: 0.32 µg/mL (≈ 0.599 µM)
- EC50 [11]: 0.3 µg/mL (≈ 0.561 µM)

Structure (SMILES): CC(C)(O)[C@@H]1Cc2cc3ccc(=O)oc3cc2O1 [MARMESIN]
- growth inhibition (GI) [1]: inactive
- growth inhibition (GI) [3]: inactive
- growth inhibition (GI) [4]: inactive
- growth inhibition (GI) [8]: inactive
- EC50 [5]: > 20 µg/mL
- EC50 [6]: > 20 µg/mL
- growth inhibition (GI) [7]: inactive

Structure (SMILES): C[C@@H]1O[C@H](O[C@H]2CC[C@]3(C)[C@H]4CC[C@]5(C)[C@@H](C6=CC(=O)OC6)CC[C@]5(O)[C@@H]4CC[C@]3(O)C2)[C@H](O)[C@H](O)[C@H]1O [PERIPLORHAMNOSIDE]
- EC50 [1]: 0.017 µg/mL (≈ 0.0317 µM)
- EC50 [2]: 0.044 µg/mL (≈ 0.082 µM)
- EC50 [3]: 0.014 µg/mL (≈ 0.0261 µM)
- EC50 [4]: 0.012 µg/mL (≈ 0.0224 µM)
- EC50 [8]: 0.021 µg/mL (≈ 0.0391 µM)
- EC50 [9]: 0.082 µg/mL (≈ 0.153 µM)
- EC50 [5]: 0.018 µg/mL (≈ 0.0335 µM)
- EC50 [6]: 0.012 µg/mL (≈ 0.0224 µM)
- EC50 [10]: 0.02 µg/mL (≈ 0.0373 µM)
- EC50 [11]: 0.054 µg/mL (≈ 0.101 µM)

Structure (SMILES): C[C@]12CC[C@H]3[C@@H](CC[C@]4(O)C[C@@H](O)CC[C@]34C=O)[C@@]1(O)CC[C@@H]2C1=CC(=O)OC1 [STROPHANTHIDIN]
- EC50 [1]: 0.13 µg/mL (≈ 0.321 µM)
- EC50 [2]: 0.51 µg/mL (≈ 1.26 µM)
- EC50 [3]: 0.14 µg/mL (≈ 0.346 µM)
- EC50 [4]: 0.15 µg/mL (≈ 0.371 µM)
- EC50 [8]: 0.17 µg/mL (≈ 0.42 µM)
- EC50 [9]: 0.72 µg/mL (≈ 1.78 µM)
- EC50 [5]: 0.38 µg/mL (≈ 0.939 µM)
- EC50 [6]: 0.11 µg/mL (≈ 0.272 µM)
- EC50 [10]: 0.69 µg/mL (≈ 1.71 µM)
- EC50 [11]: 0.61 µg/mL (≈ 1.51 µM)

Structure (SMILES): C[C@]12CC[C@H]3[C@@H](CC[C@]4(O)C[C@@H](O)CC[C@]34CO)[C@@]1(O)CC[C@@H]2C1=CC(=O)OC1 [STROPHANTHIDOL]
- EC50 [1]: 0.57 µg/mL (≈ 1.4 µM)
- EC50 [2]: 6.4 µg/mL (≈ 15.7 µM)
- EC50 [3]: 0.67 µg/mL (≈ 1.65 µM)
- EC50 [4]: 0.66 µg/mL (≈ 1.62 µM)
- EC50 [8]: 0.81 µg/mL (≈ 1.99 µM)
- EC50 [9]: 2.9 µg/mL (≈ 7.13 µM)
- EC50 [5]: 0.69 µg/mL (≈ 1.7 µM)
- EC50 [6]: 0.14 µg/mL (≈ 0.344 µM)
- EC50 [10]: 3 µg/mL (≈ 7.38 µM)
- EC50 [11]: 2.7 µg/mL (≈ 6.64 µM)

Structure (SMILES): CO[C@H]1[C@@H](O[C@H]2CC[C@]3(C=O)[C@H]4C[C@@H](O)[C@]5(C)[C@@H](C6=CC(=O)OC6)CC[C@]5(O)[C@@H]4CC[C@]3(O)C2)O[C@H](C)[C@@H](O)[C@@H]1O [TOXICARIOSIDE B]
- EC50 [1]: 0.12 µg/mL (≈ 0.207 µM)
- EC50 [2]: 0.11 µg/mL (≈ 0.189 µM)
- EC50 [3]: 0.07 µg/mL (≈ 0.121 µM)
- EC50 [4]: 0.063 µg/mL (≈ 0.108 µM)
- EC50 [8]: 0.091 µg/mL (≈ 0.157 µM)
- EC50 [9]: 0.13 µg/mL (≈ 0.224 µM)
- EC50 [5]: 0.092 µg/mL (≈ 0.158 µM)
- EC50 [6]: 0.058 µg/mL (≈ 0.0999 µM)
- EC50 [10]: 0.14 µg/mL (≈ 0.241 µM)
- EC50 [11]: 0.13 µg/mL (≈ 0.224 µM)
